What all share (format): ADME, organism-based
Data set [1] is described as follows: AUC (0 to infinity) in normally fed BALB/c mouse at 10 mg/kg, im. Further details: time infinity, dose 10 mg/kg, route intramuscular. The settings on record: plasma. The essentials:
(§1)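 Male BALB/c mice, 6-8 weeks (25-30 g), fed or food-deprived 15 h with water available; tobramycin in physiologic solution given by gavage (50 mg/kg), or 10 mg/kg iv (tail vein) or im (hind leg) in fed mice. Groups of 3 per time point; submandibular blood at 0-180 min; plasma tobramycin by homogeneous enzyme immunoassay; noncompartmental PK analysis.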

The nature of data set [2]: Half life in normally fed BALB/c mouse at 10 mg/kg, iv. On the set-up: dose 10 mg/kg, route intravenous. The settings on record: in vivo. The essentials:
as §1

Data set [3] can be described thus: Cmax in 15 hrs fasted BALB/c mouse at 50 mg/kg, po. Further details: dose 50 mg/kg, route oral. The settings on record: in vivo. The essentials: as §1
Data set [4] is described as follows: Tmax in normally fed BALB/c mouse at 10 mg/kg, im. Further details: dose 10 mg/kg, route intramuscular. Conditions: in vivo. The essentials: as §1
A short description of data set [5]: Half life in 15 hrs fasted BALB/c mouse at 50 mg/kg, po. On the set-up: dose 50 mg/kg, route oral. Conditions: in vivo. The essentials:
as §1

The nature of data set [6]: Tmax in normally fed BALB/c mouse at 10 mg/kg, iv. Further details: dose 10 mg/kg, route intravenous. The settings on record: in vivo. The essentials:
as §1

Data set [7] is described as follows: Half life in normally fed BALB/c mouse at 10 mg/kg, im. The settings on record: in vivo. On the set-up: dose 10 mg/kg, route intramuscular. The essentials: as §1
Data set [8] is described as follows: Oral bioavailability in normally fed BALB/c mouse at 10 mg/kg, im. Conditions: in vivo, intramuscular. The essentials:
as §1

Data set [9] can be described thus: Cmax in normally fed BALB/c mouse at 10 mg/kg, iv. On the set-up: dose 10 mg/kg, route intravenous. The settings on record: in vivo. The essentials:
as §1

Data set [10] is described as follows: Oral bioavailability in 15 hrs fasted BALB/c mouse at 50 mg/kg, po. Conditions: in vivo. The essentials:
as §1

Data set [11] is described as follows: AUClast in 15 hrs fasted BALB/c mouse at 50 mg/kg, po. Further details: time 0 - last, dose 50 mg/kg, route oral. The settings on record: plasma. The essentials:
as §1

A short description of data set [12]: Tmax in normally fed BALB/c mouse at 50 mg/kg, po. Further details: dose 50 mg/kg, route oral. Conditions: in vivo. The essentials: as §1
Data set [13] can be described thus: Tmax in 15 hrs fasted BALB/c mouse at 50 mg/kg, po. On the set-up: dose 50 mg/kg, route oral. Conditions: in vivo. The essentials:
as §1

Data set [14] in a line: AUClast in normally fed BALB/c mouse at 10 mg/kg, im. Further details: time 0 - last, dose 10 mg/kg, route intramuscular. The settings on record: plasma. The essentials: as §1
Data set [15] is described as follows: Cmax in normally fed BALB/c mouse at 50 mg/kg, po. On the set-up: dose 50 mg/kg, route oral. The settings on record: in vivo. The essentials: as §1
Data set [16] is described as follows: AUClast in normally fed BALB/c mouse at 10 mg/kg, iv. Further details: time 0 - last, dose 10 mg/kg, route intravenous. Conditions: plasma. The essentials: as §1
Data set [17] is described as follows: Oral bioavailability in normally fed BALB/c mouse at 50 mg/kg, po. Conditions: in vivo. The essentials:
as §1

A short description of data set [18]: AUC (0 to infinity) in normally fed BALB/c mouse at 10 mg/kg, iv. On the set-up: time infinity, dose 10 mg/kg, route intravenous. The settings on record: plasma. The essentials:
as §1

Data set [19] can be described thus: Half life in normally fed BALB/c mouse at 50 mg/kg, po. Further details: dose 50 mg/kg, route oral. Conditions: in vivo. The essentials: as §1
Data set [20] in a line: AUC (0 to infinity) in normally fed BALB/c mouse at 50 mg/kg, po. Further details: time infinity, dose 50 mg/kg, route oral. The settings on record: plasma. The essentials: as §1
For another data set, the system named is Mus musculus. Put plainly: Oral bioavailability in normally fed BALB/c mouse at 10 mg/kg, iv. The settings on record: in vivo. The essentials: as §1
The nature of data set [21]: AUClast in normally fed BALB/c mouse at 50 mg/kg, po. On the set-up: time 0 - last, dose 50 mg/kg, route oral. Conditions: plasma. The essentials:
as §1

A short description of data set [22]: Cmax in normally fed BALB/c mouse at 10 mg/kg, im. On the set-up: dose 10 mg/kg, route intramuscular. The settings on record: in vivo. The essentials:
as §1

Data set [23] in a line: AUC (0 to infinity) in 15 hrs fasted BALB/c mouse at 50 mg/kg, po. Further details: time infinity, dose 50 mg/kg, route oral. The settings on record: plasma. The essentials: as §1

The term AUC(0-inf) denotes the area under the concentration-time curve extrapolated to infinity. A high value points to high exposure. Usually half-life stands for how long it takes for the measured level to halve. Read a low half-life as fast loss. What is called Cmax is the highest concentration seen after dosing. Usually Tmax stands for the time from dosing to the highest level. In general, bioavailability refers to dose-corrected exposure relative to a reference, in per cent. Read a low bioavailability as poor availability. Broadly, the AUC(0-t) is the area under the concentration-time curve up to a stated or last time point. Read a low AUC(0-t) as less exposure.

As to `NC[C@H]1O[C@H](O[C@H]2[C@H](O)[C@@H](O[C@H]3O[C@H](CO)[C@@H](O)[C@H](N)[C@H]3O)[C@H](N)C[C@@H]2N)[C@H](N)C[C@@H]1O` [TOBRAMYCIN], the AUC(0-inf) is 11100 ng·h/mL in data set [1], 11500 ng·h/mL in [18], 316 ng·h/mL in data set [20] and 7300 ng·h/mL in data set [23]. The half-life was determined as 20.3 min in [2], 22 min in data set [5], 17.7 min in data set [7] and 41.6 min in data set [19]. Moreover, the Cmax in data set [3] is 7800 ng/mL; in data set [9], 35300 ng/mL; in data set [15] it was 330 ng/mL; in [22], 16500 ng/mL. Moreover, the Tmax in data set [4] is 15 min; in data set [6], 5 min; in data set [12] it was 15 min; in data set [13], 15 min. For the same compound, the bioavailability in [8] stood at 96.5%; in data set [10], 12.4%; in data set [17] it was 0.48%. For the same compound, the AUC(0-t) in data set [11] was 7060 ng·h/mL; in data set [14] it was 11000 ng·h/mL; in data set [16] it was 11400 ng·h/mL; in data set [21], 274 ng·h/mL. Moreover, the F in the data set with Mus musculus is on record as 100%.

Source of the values: ChEMBL document CHEMBL1255400, “Fasting increases tobramycin oral absorption in mice” (Antimicrob Agents Chemother, 2010).
